# From PubChem BioAssay
# Most compounds without a hit are left out; they make up all but 1.7% or so of the library.
# LMPTP inh: LMPTP (human) inhibition. recombinant LMPTP-A, OMFP fluorogenic substrate, fluorescence intensity. AID 651560. P24666. inhibition, % at 20 µM. 360,000 tested, 0.22% active;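 active = compounds that cut the enzyme signal by at least half of the control window in the single-dose screen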;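 also: plate controls were DMSO wells with enzyme plus substrate for no effect and substrate without enzyme for full effect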
#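 Assay system: LMPTP-A enzyme. Input: 0.625 nM LMPTP-A final. Probe or stimulus: 400 µM OMFP. Compound dosing: single 20 µM dose. Schedule: 50 min dark incubation at room temperature. Detection: fluorescence intensity of OMFP turnover product. Read-out: percent inhibition versus substrate-only and uninhibited controls. Benchmarks: no-enzyme low control, uninhibited high control.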
# Scp-1 inhibitor: inhibitors of human Scp-1 phosphatase | Q9GZU7 | Recombinant Scp1, phosphopeptide, malachite green phosphate absorbance | inhibition, % at 20 µM | 340,000 tested, 0.88% active | AID 493091;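 active = inhibition above about 50% at 20 µM, limit read from the data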;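 also: plate controls were DMSO wells with enzyme for no effect and wells lacking enzyme for full effect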
#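 Test system – truncated SCP-1 phosphatase (76-261aa) · Reagent – Phosphorylated 17-residue peptide substrate · Incubation – 45 min room-temperature reaction, 5 min colour, 30 min stabiliser · Detection – colorimetric phosphate reagent with accelerator and stabiliser, absorbance at 630 nm · Measure – % inhibition at 20 µM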
# DNMT1 inh: blocks human DNA methyltransferase DNMT1; P26358; DNMT1 molecular beacon, Hinp1I cleavage, fluorescence; inhibition (reported as % activation of signal), % at 10 µM; 360,000 tested, 0.83% active; in the data active = inhibition above about 50%
# SUMO1-SIM PPI: alters human SUMO1 binding to SIM partners; P63165; SUMO1 binding to a labelled peptide, TR-FRET, 1 h; inhibition, % at 20 µM; 360,000 tested, 0.33% active; in the data active = inhibition above about 37%
# Target sequence (P63165 whole entry, looked up): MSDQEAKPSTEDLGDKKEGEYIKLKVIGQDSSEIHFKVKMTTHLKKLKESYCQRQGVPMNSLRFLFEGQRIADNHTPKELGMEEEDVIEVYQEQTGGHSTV
# STEP block: inhibitors of human striatal-enriched phosphatase STEP | P54829 | 360,000 tested, 0.25% active | recombinant STEP, OMFP fluorogenic substrate, fluorescence | inhibition, % at 20 µM;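 active = inhibition at 20 µM, scaled per plate between control wells, above about 37%, limit read from the data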;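 also: 0% = DMSO with enzyme and substrate and 100% = substrate only without enzyme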
# Target sequence (P54829 whole entry, looked up): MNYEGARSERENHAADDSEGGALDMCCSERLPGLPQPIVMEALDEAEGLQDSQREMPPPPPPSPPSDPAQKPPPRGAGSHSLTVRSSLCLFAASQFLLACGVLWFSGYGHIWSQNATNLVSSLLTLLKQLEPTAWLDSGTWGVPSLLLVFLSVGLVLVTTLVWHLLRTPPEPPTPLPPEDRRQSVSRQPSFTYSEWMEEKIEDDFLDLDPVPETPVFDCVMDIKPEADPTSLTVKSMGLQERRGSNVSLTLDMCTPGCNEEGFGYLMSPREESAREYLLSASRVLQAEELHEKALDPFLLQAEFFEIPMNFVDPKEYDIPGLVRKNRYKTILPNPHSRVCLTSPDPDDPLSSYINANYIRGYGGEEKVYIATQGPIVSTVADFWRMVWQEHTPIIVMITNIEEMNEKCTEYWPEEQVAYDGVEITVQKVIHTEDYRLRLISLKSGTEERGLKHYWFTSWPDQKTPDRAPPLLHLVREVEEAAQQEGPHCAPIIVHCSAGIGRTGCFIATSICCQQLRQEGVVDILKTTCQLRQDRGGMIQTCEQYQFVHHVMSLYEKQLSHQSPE
#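 System: isolated STEP enzyme; schedule: 20 min enzyme reaction at room temperature, protected from light; medium: Bis-Tris buffer pH 6.0, 2.5 mM DTT, 0.005% Tween 20; signal: fluorescence, 480/540 nm; dosing: single compound dose of 20 µM, 1% DMSO final; also added: OMFP substrate, 25 µM final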
# Scp-1 conf: Scp-1 (human) inhibition, single-dose confirmed; shares compounds with Scp-1 inhibitor; recombinant SCP-1 catalytic domain, phosphate release, malachite green absorbance; inhibition, % at 20 µM; 2,500 tested, 61% active; AID 540281;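 also: plate controls were DMSO with enzyme for no effect and buffer wells lacking enzyme for full effect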
# MG interference: interferes with malachite green readout, flagging false Scp-1 hits; apparent inhibition (interference), % at 20 µM; 2,500 tested, under 10 active; Colorimetric interference counterscreen, malachite green absorbance 630 nm; shares compounds with Scp-1 inhibitor; AID 540313;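 also: compounds added after enzyme reaction finished so only phosphate colour detection is probed; plate controls were DMSO wells with completed Scp-1 reaction for no effect and substrate wells lacking enzyme for full effect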
# Scp-1 Tm shift: binds human Scp-1, shifting its melting temperature | 1,500 tested, 25% active | AID 540329 | shares compounds with Scp-1 inhibitor | Recombinant SCP1, Sypro Orange thermal shift Tm | thermal shift relative to vanadate control, % at 40 µM;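 active = substances whose mean melting-temperature shift, as a percentage of the reference inhibitor's shift, reaches about 5.3%, limit read from the data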;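 also: 0% = Tm of DMSO wells and 100% = Tm with sodium orthovanadate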
# Active calls of the source: *; . = no result shown.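 The calls were made as follows, unless noted: active = inhibition of at least 30% at 20 µM; inactive = the rest.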
SMILES,LMPTP inh,Scp-1 inhibitor,DNMT1 inh,SUMO1-SIM PPI,STEP block,Scp-1 conf,MG interference,Scp-1 Tm shift
COCCNC(=O)C1c2ccccc2C(=O)N(CCOC)C1c1ccc(F)cc1 (stereo unspecified),4,52*,-2,4,-1,4,-2,.
O=C(N/N=C/C(Cl)=C/c1ccccc1)c1ccc2c(c1)OCO2,56*,101*,8,2,38,53*,-18,-15
CC1CC(C)CN(S(=O)(=O)c2ccc3c(c2)CCN3C(=O)C2CC2)C1 (stereo unspecified),1,-7,0,-1,1,.,.,.
Cc1cc(C(=O)OCC(=O)N2CC(=O)Nc3ccccc32)no1,-3,-8,-1,1,-4,.,.,.
Cc1cccn2cc(CCNC(=O)Cc3cccs3)nc12,0,-7,4,-4,-1,.,.,.
Cc1c(=O)n(OCc2cccc(F)c2)c2ccccc2[n+]1[O-],0,-2,0,-31,18,.,.,.
Cc1ccc2nc(NC(=O)COC(=O)c3ccccn3)sc2c1,-2,-4,0,2,1,.,.,.
COC(=O)c1ccc(Nc2nc(C)nc3c2nnn3Cc2ccccc2)cc1,0,-9,11,1,1,.,.,.
CS(=O)(=O)N(CC(=O)N1CCCCCC1)c1ccc(Cl)cc1,-3,59*,-5,1,0,0,-5,.
Cc1ccccc1C(=O)NC(C(N)=O)P(=O)(OC(C)C)OC(C)C (stereo unspecified),0,4,-5,0,3,.,.,.
Cc1ccc2nc(Cl)c(/C=N/NC(=O)c3ccccc3O)cc2c1,3,72*,-3,6,2,21,-5,.
COc1ccc(N2CCN(C(CNC(=O)CC(C)(C)C)c3ccc4c(c3)OCO4)CC2)cc1 (stereo unspecified),-1,64*,1,3,1,-10,-10,.
CC#CC#Cc1cccc(=O)o1,8,54*,56*,-15,17,42*,-2,-8
C[n+]1cccc(/C=N/NC(=O)CC23CC4CC(CC(C4)C2)C3)c1,-2,83*,4,-12,-5,-22,-21,.
O=C(Nc1nnc(SCc2c(Cl)cccc2Cl)s1)C1CC(=O)N(c2ccc3c(c2)OCCO3)C1 (stereo unspecified),4,67*,42,-1,2,66*,-16,-12
O=C(COC(=O)c1nc(Cl)ccc1Cl)NC1CCCCC1,-1,-7,2,2,-2,.,.,.
COc1ccc(/C=C/C(=O)NC(=S)Nc2cc([N+](=O)[O-])ccc2O)cc1OC,56*,80*,-14,13,62*,54*,-10,5.7*
CCOC(=O)C1=C(C)Nc2ccccc2N/C1=N\S(=O)(=O)c1cc(C(=O)O)ccc1Cl,7,50*,39,10,10,41*,-19,-5
O=C(CSc1nnc(-c2ccc(S(=O)(=O)N3CCCC3)cc2)o1)NCc1ccco1,1,62*,10,3,-2,43*,-17,-6
CC1NC(=O)NC1CCCCCC(=O)Nc1ccc(F)cc1 (stereo unspecified),0,13,3,2,-2,-18,-15,.
C#CCN(CC=C)C(=O)c1ccc2nc(C3CCCCC3)oc2c1,0,-5,-2,1,-2,.,.,.
CC(NC(=O)C(=O)N1CCCCC1)C(c1cccs1)N1CCN(C)CC1 (stereo unspecified),0,7,4,5,-4,.,.,.
COc1ccc2cc3cc(C(=O)NCc4ccco4)oc3nc2c1,0,61*,5,-6,3,56*,-13,-13
C[N+](C)(C)CC/C=C1/c2ccccc2CSc2ccccc21,0,77*,-3,3,2,82*,-13,-4
OC(COC1CCCCC1)CN1CCCCC1 (stereo unspecified),1,55*,0,-1,2,-18,-17,.
SMILES,LMPTP inh,Scp-1 inhibitor,DNMT1 inh,SUMO1-SIM PPI,STEP block,Scp-1 conf,MG interference,Scp-1 Tm shift
CN(CC(=O)Nc1ncn[nH]1)S(=O)(=O)c1ccc(Cl)cc1,-1,-2,0,-2,0,.,.,.
COc1ccc(NC(=O)Nc2ccc3c(c2)C(=O)N([C@H](C)CO)C[C@H](C)[C@@H](CN(C)C(=O)Nc2ccc(C(F)(F)F)cc2)O3)cc1,2,-2,-11,17,0,.,.,.
O=C(COc1ncnc2sccc12)N1CCN(C(=O)c2ccco2)CC1,5,92*,35,47*,7,64*,-20,2
Cc1ccc(S(=O)(=O)c2c(N)n(CCCN(C)C)c3nc4ccccc4nc23)cc1,3,-4,-6,-9,3,.,.,.
COc1cc2c(cc1OC)CN(C(=O)C1CCN(S(=O)(=O)c3ccccc3F)CC1)CC2,1,3,-12,2,0,.,.,.
Cc1ccc(NC(=O)CS(=O)CC(=O)Nc2ccc(N3CCOCC3)cc2)cc1Cl (stereo unspecified),2,97*,-3,1,22,70*,-20,2
CCn1c(SCC(=O)N2CCc3ccccc32)nnc1-c1c[nH]c2ccccc12,2,4,4,-4,-3,.,.,.
COc1ccc(CCC(N)=O)cc1OC,0,16,1,-3,4,.,.,.
Cc1cc(N2CCN(c3nc(-c4ccccc4)cs3)CC2)c2ccccc2n1,82*,2,-8,-1,5,.,.,.
CCOC(=O)Cc1csc(NC(=O)Cc2ccc(Br)cc2)n1,0,54*,-2,-2,-1,-23,-19,.
Cc1nn(CC(=O)N2CCN(Cc3ccccc3)CC2)c(=O)c2ccccc12,0,-7,-3,-3,-2,.,.,.
COC(=O)c1sccc1NC(=O)CSc1ccccc1N,0,58*,0,7,-1,-22,-19,.
Cc1ccc(NS(=O)(=O)c2cc(C(=O)NCCCN(C)C)ccc2Cl)cc1Cl,-1,-4,-2,0,2,.,.,.
Cc1nc(CNC(=O)c2ccccc2OC2CCN(S(C)(=O)=O)CC2)cs1,-1,61*,1,1,-2,-29,-21,.
